According to ChEMBL document CHEMBL4350956, “Paired Utility of Aza-Amino Acyl Proline and Indolizidinone Amino Acid Residues for Peptide Mimicry: Conception of Prostaglandin F2α Receptor Allosteric Modulators That Delay Preterm Birth” (J Med Chem, 2019):
The source made the active and inactive calls. The calls are words filed in the database; no cut-off is given here. Non-standard residues stand in square brackets, D forms with d. Residues, ends and D or L forms follow the SMILES beside them. *: point of attachment. Pro(trans-4-F) = O=C(O)[C@@H]1C[C@@H](F)CN1; Pro(cis-4-F) = O=C(O)[C@@H]1C[C@H](F)CN1; Pro(4R-NH2) = N[C@H]1CN[C@H](C(=O)O)C1; 3Pal = N[C@@H](Cc1cccnc1)C(=O)O; β3hF = N[C@H](CC(=O)O)Cc1ccccc1; PhAc = O=C(Cc1ccccc1)*; azaGly = NNC(=O)O

Assays:
[1] = molecular target: Prostaglandin F2-alpha receptor (Mus musculus) (UniProt P43117); assay: Allosteric modulator activity at prostaglandin F2alpha receptor in CD-1 mouse myometrial strips assessed as inhibition of PGF2alpha- induced contraction at 10 uM pre-incubated for 20 mins followed by PGF2alpha challenge
Outline: (§1)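 Myometrial strips; baseline taken as mean tension of spontaneous contractions at start. Pretreated 20 min with modulator, then PGF2α challenge. Tension rise computed as […], X = PGF2α-induced change in mean tension (g), Y = initial reference response (g). % inhibition = (A-B)/A, A without and B with pretreatment. 5 experiments per group; means ± SEM.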

[2] = molecular target: Prostaglandin F2-alpha receptor (Mus musculus) (UniProt P43117); assay: Allosteric modulator activity at prostaglandin F2alpha receptor in CD-1 mouse myometrial strips assessed as inhibition of PGF2alpha- induced contraction at 1 uM pre-incubated for 20 mins followed by PGF2alpha challenge; outline: as §1
[3] = Solubility of the compound; assay type: physicochemical
Mus musculus [4] = assay: Suppression of LPS-induced premature delivery in Timed-pregnant CD-1 mouse assessed as inhibition of LPS-induced myometrial contraction by measuring time of delay in labor at 20 mg administered subcutaneously followed by 0.1 mg, ip bolus injection on day 16 prior to LPS challenge (reference value: 12 hrs); assay type: functional
Outline: (§2)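 Pregnant mice given LPS (E. coli endotoxin) intraperitoneally on gestational day 16. Test agent 20 mg/kg/day, started on day 16, before LPS; controls received saline. Delivery scored as percentage of animals delivered at 12, 15–24, 24–48 and 72 h after LPS. Average delivery time after LPS also recorded. 5–6 animals per treated group; n=10 for saline controls.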

Mus musculus [5] = assay: (§3) Suppression of LPS-induced premature delivery in Timed-pregnant CD-1 mouse assessed as inhibition of LPS-induced myometrial contraction at 20 mg administered subcutaneously followed by 0.1 mg, ip bolus injection on day 16 prior to LPS challenge and measured up to day 19; assay type: functional, organism-based; outline: as §2
Mus musculus [6] = assay: as §3, with “contraction by measuring percentage of animals delivering” for “contraction”, “on” for “up to”, “17” for “19”; assay type: functional; set-up: scale not given: the % may be the effect or the level left; outline: as §2
Mus musculus [7] = organism: Mus musculus; assay: Inhibition of spontaneous myometrial contraction in CD-1 mouse assessed as decrease in mean tension at 10 uM; assay type: functional, tissue-based; conditions: Myometrium
Mus musculus [8] = assay: Suppression of PGF2alpha-induced premature delivery in Timed-pregnant CD-1 mouse assessed as inhibition of PGFalpha-induced myometrial contraction by measuring time of delay in labor at 10 mg administered subcutaneously followed by 0.1 mg, ip bolus injection on day 16 prior to PGF2alpha challenge (reference value: 2 hrs); assay type: functional

Chain of Prostaglandin F2-alpha receptor (Mus musculus) (P43117 whole entry): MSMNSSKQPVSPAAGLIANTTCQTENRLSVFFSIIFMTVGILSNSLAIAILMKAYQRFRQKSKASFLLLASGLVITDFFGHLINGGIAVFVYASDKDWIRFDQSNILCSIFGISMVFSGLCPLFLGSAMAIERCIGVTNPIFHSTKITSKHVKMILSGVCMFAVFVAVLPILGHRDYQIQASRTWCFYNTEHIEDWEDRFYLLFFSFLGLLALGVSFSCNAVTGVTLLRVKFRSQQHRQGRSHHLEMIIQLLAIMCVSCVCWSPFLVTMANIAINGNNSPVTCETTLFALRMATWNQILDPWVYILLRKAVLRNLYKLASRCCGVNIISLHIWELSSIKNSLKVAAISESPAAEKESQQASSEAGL

O=C(O)C[C@H](Cc1ccccc1)NC(=O)[C@H](Cc1cccnc1)NC(=O)[C@@H]1C[C@@H](F)CN1C(=O)N(Cc1ccccc1)NC(=O)Cc1ccccc1
inhibition [1]: inactive | inhibition [2]: inactive

O=C(O)C[C@H](Cc1ccccc1)NC(=O)[C@H](Cc1cccnc1)NC(=O)[C@@H]1CCCN1C(=O)N(Cc1cn(-c2ccc([N+](=O)[O-])cc2)nn1)NC(=O)Cc1ccccc1
inhibition [1]: inactive | solubility [3]: Insoluble | inhibition [2]: inactive

O=C(O)C[C@H](Cc1ccccc1)NC(=O)[C@H](Cc1cccnc1)NC(=O)[C@@H]1CCCN1C(=O)N(Cc1ccc([N+](=O)[O-])cc1)NC(=O)Cc1ccccc1
inhibition [1]: inactive | inhibition [2]: inactive

O=C(O)C[C@H](Cc1ccccc1)NC(=O)[C@H](Cc1cccnc1)NC(=O)[C@@H]1C[C@@H](F)CN1C(=O)NNC(=O)Cc1ccccc1 (PhAc-[azaGly][Pro(trans-4-F)][3Pal][β3hF]-OH)
inhibition [1]: inactive | inhibition [2]: inactive

O=C(O)C[C@H](Cc1ccccc1)NC(=O)[C@H](Cc1cccnc1)NC(=O)[C@@H]1C[C@H](F)CN1C(=O)N(Cc1ccccc1)NC(=O)Cc1ccccc1
inhibition [1]: inactive | inhibition [2]: inactive

O=C(O)C[C@H](Cc1ccccc1)NC(=O)[C@H](Cc1cccnc1)NC(=O)[C@@H]1CCCN1C(=O)N(Cc1c(F)c(F)c(F)c(F)c1F)NC(=O)Cc1ccccc1
inhibition [1]: inactive | solubility [3]: Insoluble | inhibition [2]: inactive

N[C@@H]1C[C@@H](C(=O)N[C@@H](Cc2cccnc2)C(=O)N[C@H](CC(=O)O)Cc2ccccc2)N(C(=O)NNC(=O)Cc2ccccc2)C1 (PhAc-[azaGly][Pro(4R-NH2)][3Pal][β3hF]-OH)
inhibition [1]: Active | inhibition [2]: Active

O=C(O)C[C@H](Cc1ccccc1)NC(=O)[C@H](Cc1cccnc1)NC(=O)[C@@H]1C[C@@H](O)CN1C(=O)N(Cc1ccccc1)NC(=O)Cc1ccccc1
inhibition [1]: inactive | inhibition [2]: inactive

O=C(O)C[C@H](Cc1ccccc1)NC(=O)[C@H](Cc1cccnc1)NC(=O)[C@@H]1CCCN1C(=O)N(Cc1cn(-c2ccc(F)cc2)nn1)NC(=O)Cc1ccccc1
inhibition [1]: inactive | inhibition [2]: inactive

COc1ccc(C2=C3CC[C@@H](C(=O)N[C@@H](Cc4cccnc4)C(=O)N[C@H](CC(=O)O)Cc4ccccc4)N3C(=O)[C@@H](NC(=O)Cc3ccccc3)C2)cc1
inhibition [1]: inactive | inhibition [2]: inactive

O=C(O)C[C@H](Cc1ccccc1)NC(=O)[C@H](Cc1cccnc1)NC(=O)[C@@H]1C[C@H](F)CN1C(=O)NNC(=O)Cc1ccccc1 (PhAc-[azaGly][Pro(cis-4-F)][3Pal][β3hF]-OH)
inhibition [1]: Active | inhibition [2]: Active

O=C(O)C[C@H](Cc1ccccc1)NC(=O)[C@H](Cc1cccnc1)NC(=O)[C@@H]1CCCN1C(=O)N(Cc1ccccc1)NC(=O)Cc1ccccc1
Time (Mus musculus [4]): 24 h | inhibition (Mus musculus [5]): Active | inhibition [1]: Active | Activity (Mus musculus [6]): <20%

O=C(O)C[C@H](Cc1ccccc1)NC(=O)[C@H](Cc1cccnc1)NC(=O)[C@@H]1C[C@H](O)CN1C(=O)NNC(=O)Cc1ccccc1
inhibition [1]: inactive | inhibition [2]: inactive

O=C(O)C[C@H](Cc1ccccc1)NC(=O)[C@H](Cc1cccnc1)NC(=O)[C@@H]1C[C@H](O)CN1C(=O)N(Cc1ccccc1)NC(=O)Cc1ccccc1
inhibition [1]: inactive | inhibition [2]: inactive

C#CCN(NC(=O)Cc1ccccc1)C(=O)N1C[C@@H](F)C[C@H]1C(=O)N[C@@H](Cc1cccnc1)C(=O)N[C@H](CC(=O)O)Cc1ccccc1
inhibition [1]: inactive | inhibition [2]: inactive

O=C(O)C[C@H](Cc1ccccc1)NC(=O)[C@H](Cc1cccnc1)NC(=O)[C@@H]1CCCN1C(=O)N(Cc1cn(-c2ccccc2)nn1)NC(=O)Cc1ccccc1
inhibition [1]: inactive | inhibition [2]: inactive

O=C(O)C[C@H](Cc1ccccc1)NC(=O)[C@H](Cc1cccnc1)NC(=O)[C@@H]1CCC2=C(c3ccc(OC(F)(F)F)cc3)C[C@H](NC(=O)Cc3ccccc3)C(=O)N21
inhibition [1]: inactive | inhibition [2]: inactive | inhibition (Mus musculus [7]): Active

Cc1ccc(CN(NC(=O)Cc2ccccc2)C(=O)N2CCC[C@H]2C(=O)N[C@@H](Cc2cccnc2)C(=O)N[C@H](CC(=O)O)Cc2ccccc2)cc1
inhibition [1]: inactive | inhibition [2]: inactive

O=C(O)C[C@H](Cc1ccccc1)NC(=O)[C@H](Cc1cccnc1)NC(=O)[C@@H]1C[C@@H](O)CN1C(=O)NNC(=O)Cc1ccccc1
inhibition [1]: inactive | inhibition [2]: inactive

N#Cc1ccc(C2=C3CC[C@@H](C(=O)N[C@@H](Cc4cccnc4)C(=O)N[C@H](CC(=O)O)Cc4ccccc4)N3C(=O)[C@@H](NC(=O)Cc3ccccc3)C2)cc1
inhibition [1]: inactive | inhibition [2]: inactive

O=C(O)C[C@H](Cc1ccccc1)NC(=O)[C@H](Cc1cccnc1)NC(=O)[C@@H]1CCCN1C(=O)N(CC#CCN1CCCCC1)NC(=O)Cc1ccccc1
inhibition [1]: inactive | inhibition [2]: inactive

O=C(O)C[C@H](Cc1ccccc1)NC(=O)[C@H](Cc1cccnc1)NC(=O)[C@@H]1CCCN1C(=O)N(Cc1cn(-c2ccc(I)cc2)nn1)NC(=O)Cc1ccccc1
inhibition [1]: inactive | inhibition [2]: inactive

O=C(O)C[C@H](Cc1ccccc1)NC(=O)[C@H](Cc1cccnc1)NC(=O)[C@@H]1CCCN1C(=O)N(Cc1c[nH]nn1)NC(=O)Cc1ccccc1
inhibition [1]: inactive | inhibition [2]: inactive

O=C(O)C[C@H](Cc1ccccc1)NC(=O)[C@H](Cc1cccnc1)NC(=O)[C@@H]1C[C@@H](O)[C@H]2CC[C@H](NC(=O)Cc3ccccc3)C(=O)N21
inhibition [1]: inactive | inhibition [2]: inactive

Cc1ccc(-n2cc(CN(NC(=O)Cc3ccccc3)C(=O)N3CCC[C@H]3C(=O)N[C@@H](Cc3cccnc3)C(=O)N[C@H](CC(=O)O)Cc3ccccc3)nn2)cc1
inhibition [1]: inactive | inhibition [2]: inactive

C#CCN(NC(=O)Cc1ccccc1)C(=O)N1C[C@H](O)C[C@H]1C(=O)N[C@@H](Cc1cccnc1)C(=O)N[C@H](CC(=O)O)Cc1ccccc1
inhibition [1]: Active | inhibition [2]: Active

O=C(O)C[C@H](Cc1ccccc1)NC(=O)[C@H](Cc1cccnc1)NC(=O)[C@@H]1CCCN1C(=O)NNC(=O)Cc1ccccc1 (PhAc-[azaGly]P[3Pal][β3hF]-OH)
Time (Mus musculus [4]): 24 h | inhibition (Mus musculus [5]): Active | Activity (Mus musculus [6]): <20%

C#CCN(NC(=O)Cc1ccccc1)C(=O)N1C[C@@H](O)C[C@H]1C(=O)N[C@@H](Cc1cccnc1)C(=O)N[C@H](CC(=O)O)Cc1ccccc1
inhibition [1]: inactive | inhibition [2]: inactive

O=C(O)C[C@H](Cc1ccccc1)NC(=O)[C@H](Cc1cccnc1)NC(=O)[C@@H]1C[C@H](O)[C@@H]2CC[C@H](NC(=O)Cc3ccccc3)C(=O)N12
inhibition [1]: inactive | inhibition [2]: inactive

C#CCN(NC(=O)Cc1ccccc1)C(=O)N1C[C@H](F)C[C@H]1C(=O)N[C@@H](Cc1cccnc1)C(=O)N[C@H](CC(=O)O)Cc1ccccc1
inhibition [1]: inactive | inhibition [2]: inactive

N[C@H]1C[C@@H](C(=O)N[C@@H](Cc2cccnc2)C(=O)N[C@H](CC(=O)O)Cc2ccccc2)N(C(=O)N(Cc2ccccc2)NC(=O)Cc2ccccc2)C1
inhibition [1]: Active | inhibition [2]: Active

O=C(O)C[C@H](Cc1ccccc1)NC(=O)[C@H](Cc1cccnc1)NC(=O)[C@@H]1CCC2=CC[C@H](NC(=O)Cc3ccccc3)C(=O)N21
inhibition [2]: inactive

CN(C)CC#CCN(NC(=O)Cc1ccccc1)C(=O)N1CCC[C@H]1C(=O)N[C@@H](Cc1cccnc1)C(=O)N[C@H](CC(=O)O)Cc1ccccc1
inhibition [1]: inactive | inhibition [2]: inactive

Nc1ccc(CC(=O)N[C@H]2CC[C@H]3CC[C@@H](C(=O)N[C@@H](Cc4cccnc4)C(=O)N[C@H](CC(=O)O)Cc4ccccc4)N3C2=O)cc1
inhibition [1]: inactive | inhibition [2]: inactive

O=C(O)C[C@H](Cc1ccccc1)NC(=O)[C@H](Cc1cccnc1)NC(=O)[C@@H]1CCC2=C(c3ccccc3)C[C@H](NC(=O)Cc3ccccc3)C(=O)N21
inhibition [1]: Active | inhibition [2]: Active

O=C(O)C[C@H](Cc1ccccc1)NC(=O)[C@H](Cc1cccnc1)NC(=O)[C@@H]1CC[C@@H]2CC[C@H](NC(=O)Cc3ccccc3)C(=O)N21
Time (Mus musculus [8]): ≤ 42 h

[N-]=[N+]=Nc1ccc(CC(=O)N[C@H]2CC[C@H]3CC[C@@H](C(=O)N[C@@H](Cc4cccnc4)C(=O)N[C@H](CC(=O)O)Cc4ccccc4)N3C2=O)cc1
inhibition [1]: inactive | inhibition [2]: inactive

O=C(O)C[C@H](Cc1ccccc1)NC(=O)[C@H](Cc1cccnc1)NC(=O)[C@@H]1CC[C@H]2CC[C@H](NC(=O)Cc3ccccc3)C(=O)N21
inhibition [1]: inactive
